These results are taken from ChEMBL document CHEMBL2407081, “Discovery of potent, isoform-selective inhibitors of histone deacetylase containing chiral heterocyclic capping groups and a N-(2-aminophenyl)benzamide binding unit” (J Med Chem, 2013).

For assay [1], the target named is T1, Protein deacetylase HDAC6 (Homo sapiens, UniProt Q9UBN7).
T1 sequence (Q9UBN7 whole entry): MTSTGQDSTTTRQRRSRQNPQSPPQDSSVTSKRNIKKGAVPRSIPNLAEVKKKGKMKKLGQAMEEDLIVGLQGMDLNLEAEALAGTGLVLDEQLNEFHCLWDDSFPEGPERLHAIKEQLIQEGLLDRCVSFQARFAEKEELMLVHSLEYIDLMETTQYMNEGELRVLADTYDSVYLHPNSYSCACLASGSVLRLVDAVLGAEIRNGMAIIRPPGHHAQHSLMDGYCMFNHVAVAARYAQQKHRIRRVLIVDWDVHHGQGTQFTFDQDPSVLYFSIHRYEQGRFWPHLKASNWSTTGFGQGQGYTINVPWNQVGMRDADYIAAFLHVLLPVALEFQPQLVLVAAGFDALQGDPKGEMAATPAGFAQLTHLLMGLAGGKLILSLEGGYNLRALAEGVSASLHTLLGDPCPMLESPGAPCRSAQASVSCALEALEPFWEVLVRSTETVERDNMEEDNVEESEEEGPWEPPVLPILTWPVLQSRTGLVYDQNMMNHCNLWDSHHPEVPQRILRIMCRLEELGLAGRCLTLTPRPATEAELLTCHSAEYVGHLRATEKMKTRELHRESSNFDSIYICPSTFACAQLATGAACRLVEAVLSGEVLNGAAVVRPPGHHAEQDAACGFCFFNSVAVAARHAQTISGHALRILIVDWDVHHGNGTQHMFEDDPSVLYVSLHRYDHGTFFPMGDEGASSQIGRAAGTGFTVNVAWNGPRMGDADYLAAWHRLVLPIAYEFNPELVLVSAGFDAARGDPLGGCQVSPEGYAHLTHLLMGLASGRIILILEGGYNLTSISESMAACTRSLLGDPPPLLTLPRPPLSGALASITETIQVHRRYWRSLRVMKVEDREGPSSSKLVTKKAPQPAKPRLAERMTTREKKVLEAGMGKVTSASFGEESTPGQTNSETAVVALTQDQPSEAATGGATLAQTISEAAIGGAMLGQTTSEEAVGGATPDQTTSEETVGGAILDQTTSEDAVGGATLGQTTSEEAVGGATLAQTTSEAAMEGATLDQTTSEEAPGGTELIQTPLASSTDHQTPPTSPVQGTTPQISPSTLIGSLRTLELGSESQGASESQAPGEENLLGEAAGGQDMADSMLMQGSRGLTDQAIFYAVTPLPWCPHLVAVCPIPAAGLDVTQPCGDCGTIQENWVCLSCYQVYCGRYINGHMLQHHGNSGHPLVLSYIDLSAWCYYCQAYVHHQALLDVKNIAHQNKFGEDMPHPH
Briefly: Inhibition of recombinant His-tagged HDAC6 (unknown origin) using Fluor-de-Lys SIRT1 as substrate incubated for 3 hrs prior to substrate addition measured after 60 mins by fluorescence plate reader analysis.

In the next assay the target is Histone deacetylase 2 (Homo sapiens, UniProt Q92769). Kind of assay: Inhibition of recombinant His-tagged HDAC2 (1 to 488) (unknown origin) using MAL as substrate incubated for 3 hrs prior to substrate addition measured after 60 mins by fluorescence plate reader analysis.
Chain of Histone deacetylase 2 (Q92769 whole entry): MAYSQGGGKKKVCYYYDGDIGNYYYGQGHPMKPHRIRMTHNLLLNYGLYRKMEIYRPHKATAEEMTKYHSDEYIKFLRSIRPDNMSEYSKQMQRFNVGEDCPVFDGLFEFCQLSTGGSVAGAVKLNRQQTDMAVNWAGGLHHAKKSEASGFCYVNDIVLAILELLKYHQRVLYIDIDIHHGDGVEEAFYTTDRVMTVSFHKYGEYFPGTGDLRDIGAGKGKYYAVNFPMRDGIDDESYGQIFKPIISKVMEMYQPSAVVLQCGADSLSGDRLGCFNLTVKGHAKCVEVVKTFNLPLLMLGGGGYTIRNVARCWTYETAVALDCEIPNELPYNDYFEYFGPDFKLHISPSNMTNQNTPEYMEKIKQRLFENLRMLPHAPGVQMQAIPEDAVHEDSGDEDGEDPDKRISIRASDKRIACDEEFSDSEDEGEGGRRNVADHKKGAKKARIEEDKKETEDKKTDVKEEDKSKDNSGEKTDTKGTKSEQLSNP
The test system of another assay is Jurkat. Briefly: Cell cycle arrest in human Jurkat cells assessed as accumulation at sub-G1 phase at 1 uM after 24 hrs by FITC/propidium iodide staining-based FACS flow cytometric analysis (reference value: 6.8%). Type of assay: functional. An outline of the steps:
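HeLa and Jurkat human cells were cultured for 24 h with compound at two concentrations. The control was an equal volume of the DMSO diluent. Cellular DNA and protein content were then measured by flow cytometry, and the percentage of cells in sub-G1, G0/G1, S and G2/M was read out.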
Background: Flow cytometry measures light scatter and fluorescence of single cells or particles in a stream.

SMILES strings stand for the structures. Some results are limits rather than exact numbers.

`Nc1ccccc1NC(=O)c1ccc(CNC2=N[C@@H](c3ccccc3)CS2)cc1`: the IC50 (as a rule, the concentration needed to halve the response being measured) in assay [1] is above 20 µM; on Histone deacetylase 2, 85 nM. In the assay on Jurkat, the Activity was found to be 36.6%.
